# What was measured:
# [1] = Cardiotoxicity in human iPSC derived cardiomyocytes assessed as change in heart rate at 1 nM measured over 2 hrs by multi-electrode array relative to control; type: toxicity, cell-based; conditions: stem cell-derived cardiomyocyte, 0.001 µM
# In short: (§1)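 Phosphate metabolite of each compound prepared and tested on cultured human induced pluripotent stem cell-derived cardiomyocytes at 1 and 10 nM; beat rate change averaged over three or more replicates per concentration unless noted (some n = 2).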
# [2] = Drug metabolism in Lewis rat blood assessed as concentration of parent compound at 1 mg/kg, po measured at 24 hrs by LC-MS/MS analysis; type: ADME, organism-based; conditions: for concentration at 24 h: Lewis, blood; for concentration at 24 h / concentration: read-out: Ct; for concentration / Ct: in vivo, 1 mg/kg, 24 h; for Ct: BLD = below limit of detection
# In short: (§2)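 Lewis rats (n = 2−4) dosed orally at 0.5, 1, 2 or 5 mg/kg; blood parent and phosphate metabolite concentrations and lymphocyte counts taken 4 and 24 h post-dose; phosphate-to-parent ratio from 24 h levels; significance versus vehicle by ANOVA with Dunnett's test.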
# [3] = Drug metabolism in Lewis rat blood assessed as phosphate ester metabolite to parent ratio at 1 mg/kg, po measured at 24 hrs by LC-MS/MS analysis; conditions: in vivo
# [4] = Drug concentration in Lewis rat blood assessed as concentration of parent compound at 1 mg/kg, po measured at 4 hrs by LC-MS/MS analysis; type: ADME, organism-based; conditions: for concentration at 4 h: Lewis, blood; for concentration at 4 h / concentration: read-out: Ct; in short: as §2
# Rattus norvegicus [5] = test: Reduction in circulating lymphocytes count in Lewis rat at 1 mg/kg, po measured at 4 hrs by hematology analyzer based analysis; type: functional; parameters: scale not given: the % may be the effect or the level left; in short: as §2
# [6] = Cardiotoxicity in human iPSC derived cardiomyocytes assessed as change in heart rate at 10 nM measured over 2 hrs by multi-electrode array relative to control; type: toxicity, cell-based; conditions: stem cell-derived cardiomyocyte, 0.01 µM; in short: as §1
# [7] = Half life in Lewis rat at 1 mg/kg, po measured at 4 to 72 hrs; type: ADME, organism-based; conditions: in vivo, time 4-72 hrs
# In short: (§3)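 Half-life estimated from oral-dosing blood PK profiles in Lewis rats sampled at four time points: 4, 24, 48 and 72 h.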
# [8] = Reduction in circulating lymphocytes count in Lewis rat at 1 mg/kg, po measured at 24 hrs by hematology analyzer based analysis; type: organism-based; parameters: scale not given: the % may be the effect or the level left; conditions: in vivo; in short: as §2
# Rattus norvegicus [9] = test: Reduction in circulating lymphocytes count in Lewis rat at 2 mg/kg, po measured at 4 hrs by hematology analyzer based analysis; type: functional; parameters: scale not given: the % may be the effect or the level left
# In short: (§4)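 Lewis rats (n = 2−4) dosed orally; whole-blood lymphocyte counts taken 4 h and 24 h after dosing and reduction expressed versus vehicle-treated rats. Significance by ANOVA with Dunnett's test (p < 0.05 vs vehicle). Blood levels of parent and phosphate metabolite measured at the same time points in this PK/PD screen.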
# [10] = Ratio of drug metabolism in Lewis rat blood assessed as phosphate ester metabolite to parent drug at 2 mg/kg, po measured at 24 hrs by LC-MS/MS analysis; type: ADME, organism-based; conditions: in vivo; in short: as §2
# [11] = Half life in Lewis rat at 2 mg/kg, po measured at 4 to 72 hrs; type: ADME, organism-based; conditions: in vivo, time 4-72 hrs; for half-life: Lewis; for t1/2: 2 mg/kg; in short: as §3
# [12] = Drug concentration in Lewis rat blood assessed as concentration of parent compound at 2 mg/kg, po measured at 4 hrs by LC-MS/MS analysis; type: ADME, organism-based; conditions: read-out: Ct; for concentration at 4 h: Lewis, blood; for concentration: in vivo, 2 mg/kg, 4 h; in short: as §2
# [13] = Drug concentration in Lewis rat blood assessed as concentration of parent compound at 2 mg/kg, po measured at 24 hrs by LC-MS/MS analysis; type: ADME, organism-based; conditions: in vivo; for concentration: read-out: Ct; in short: as §2
# [14] = Reduction in circulating lymphocytes count in Lewis rat at 2 mg/kg, po measured at 24 hrs by hematology analyzer based analysis; type: Functional, organism-based; parameters: scale not given: the % may be the effect or the level left; conditions: in vivo; in short: as §4
# [15] = Pulmonary toxicity in Lewis rat assessed as fold elevation of BAL protein content at 2 mg/kg, po by chemistry analyzer based analysis relative to control; type: organism-based; conditions: in vivo
# In short: (§5)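 Lewis rats dosed orally; bronchoalveolar lavage protein measured at study end, expressed as fold over vehicle control.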
# [16] = Pulmonary toxicity in Lewis rat assessed as fold elevation of BAL protein content at 1 mg/kg, po by chemistry analyzer based analysis relative to control; type: organism-based; conditions: in vivo; in short: as §5
# [17] = in vivo, 1 mg/kg, 4 h, 1 mg/kg, 4 h
Structure (SMILES),concentration at 24 h [2] [nM],Ratio [3],concentration at 4 h [4] [nM],Activity [8] [%],Activity [14] [%],Activity [1] [%],Activity (Rattus norvegicus [5]) [%],Activity [6] [%],fold change (FC) [16],further results
CCCCCOC[C@H]1CCc2cc([C@H]3CC[C@](N)(CO)C3)ccc2C1,18,–,12,32,–,–,7,–,1.7,–
"CCC/C=C/CC1CCc2cc([C@H]3CC[C@](N)(CO)C3)ccc2C1 (single isomer, unassigned)",51,2.3,31,62,–,-9.6,10,-23,–,half-life [7]: 62 h
CCCCSC[C@@H]1CCc2cc([C@H]3CC[C@](N)(CO)C3)ccc2C1,73,0.36,–,63,–,-28,6,-46,1.1,"Ct ([4]; in vivo, 1 mg/kg, 4 h, BLD = below limit of detection): Bld; half-life [7]: 27 h"
CCCCCOC1CCc2cc([C@H]3CC[C@](N)(CO)C3)ccc2C1 (stereo in doubt; 10b),–,0.27,–,67,–,-12,–,-49,–,"concentration [2]: 240 nM; concentration [4, 17]: 215 nM; Activity (Rattus norvegicus [5]; 1 mg/kg, 4 h): 32%"
CCCC/C=C\[C@@H]1CCc2cc([C@H]3CC[C@](N)(CO)C3)ccc2C1,24,0.27,24,0,–,–,4,–,–,–
CCCCCCCOC1CCc2cc([C@H]3CC[C@](N)(CO)C3)ccc2C1 (stereo in doubt; 33a),–,–,32,80,–,–,–,–,0.85,"concentration [2]: 54 nM; Activity (Rattus norvegicus [5]; 1 mg/kg, 4 h): 13%; half-life [7]: 29 h"
CCCCCCOC1CCc2cc([C@H]3CC[C@](N)(CO)C3)ccc2C1 (stereo in doubt; 30a),–,–,–,82,–,-39,–,-40,1.1,"concentration [2]: 28 nM; concentration [4, 17]: 53 nM; Activity (Rattus norvegicus [5]; 1 mg/kg, 4 h): 39%"
"CCC/C=C\CC1CCc2cc([C@H]3CC[C@](N)(CO)C3)ccc2C1 (single isomer, unassigned)",14,8.6,10,71,–,-11,13,-25,–,half-life [7]: 59 h
"CCCCSCC1CCc2cc([C@H]3CC[C@](N)(CO)C3)ccc2C1 (single isomer, unassigned)",–,–,–,–,44,-14,–,-25,–,Activity (Rattus norvegicus [9]): 20%; Ratio [10]: 0.23; fold change (FC) [15]: 1.1; concentration at 4 h [12]: 138 nM; concentration [13]: 110 nM
CCCCCCCOC1CCc2cc([C@H]3CC[C@](N)(CO)C3)ccc2C1 (stereo in doubt; 33b),–,–,–,–,–,–,–,–,1,"concentration [2]: 25 nM; concentration [4, 17]: 40 nM; Activity (Rattus norvegicus [5]; 1 mg/kg, 4 h): 14%"
CCCCCCOC1CCc2cc([C@H]3CC[C@](N)(CO)C3)ccc2C1 (stereo in doubt; 30b),–,–,–,–,–,–,–,–,1.4,"concentration [2]: 417 nM; concentration [4, 17]: 362 nM; Activity (Rattus norvegicus [5]; 1 mg/kg, 4 h): 20%"
CCCCCOC1CCc2cc([C@H]3CC[C@](N)(CO)C3)ccc2C1 (stereo in doubt; 10a),210,0.86,244,78,–,–,–,–,0.94,"Activity (Rattus norvegicus [5]; 1 mg/kg, 4 h): 62%"
CCCC/C=C/[C@@H]1CCc2cc([C@H]3CC[C@](N)(CO)C3)ccc2C1,77,2.6,57,72,–,–,0,–,–,half-life [7]: > 75 h
CCCOCCOC1CCc2cc([C@H]3CC[C@](N)(CO)C3)ccc2C1 (stereo partly drawn),–,–,46,70,40,–,72,–,1.3,Activity (Rattus norvegicus [9]): 0%; Ratio [10]: 2.4; Ct [2]: Bld; concentration at 4 h [12]: 100 nM; Ct ([13]; BLD = below limit of detection): Bld
CCCOCCOC[C@H]1CCc2cc([C@H]3CC[C@](N)(CO)C3)ccc2C1,–,–,78,20,–,–,67,–,2.4,Ct [2]: Bld

# The next lines start with results.
concentration at 24 h [2] [nM],Ratio [3],concentration at 4 h [4] [nM],Activity [8] [%],Activity [14] [%],Structure (SMILES),Activity [1] [%],Activity (Rattus norvegicus [5]) [%],Activity [6] [%],fold change (FC) [16],further results
180,1.3,165,69,–,CC/C=C\CC[C@@H]1CCc2cc([C@H]3CC[C@](N)(CO)C3)ccc2C1,-21,31,-38,–,half-life [7]: 5 h
–,–,–,–,74,C=CCCOC[C@@H]1CCc2cc([C@H]3CC[C@](N)(CO)C3)ccc2C1,–,–,–,–,Activity (Rattus norvegicus [9]): 55%; Ratio [10]: 0.9; half-life [11]: 11 h; concentration at 4 h [12]: 170 nM; concentration [13]: 48 nM
–,–,–,–,66,COCCCC1CCc2cc([C@H]3CC[C@](N)(CO)C3)ccc2C1 (stereo in doubt; 22b),-20,–,-25,–,"Activity (Rattus norvegicus [9]; 2 mg/kg, 4 h): 62%; Ratio [10]: 0.9; t1/2 [11]: 14 h; fold change (FC) [15]: 1.6; concentration [12]: 215 nM; concentration [13]: 86 nM"
–,–,–,–,74,"CCSCCCC1CCc2cc([C@H]3CC[C@](N)(CO)C3)ccc2C1 (single isomer, unassigned)",-42,–,-53,–,Activity (Rattus norvegicus [9]): 65%; half-life [11]: 14 h; concentration at 4 h [12]: 190 nM; concentration [13]: 42 nM
39,0.64,66,71,–,CCCCOC[C@@H]1CCc2cc([C@H]3CC[C@](N)(CO)C3)ccc2C1,–,42,–,0.95,–
–,–,–,–,79,COCCCCCCC1CCc2cc([C@H]3CC[C@](N)(CO)C3)ccc2C1 (stereo in doubt; 25b),-25,–,–,–,"Activity (Rattus norvegicus [9]; 2 mg/kg, 4 h): 45%; Ratio [10]: 2.5; t1/2 [11]: 26 h; fold change (FC) [15]: 1.2; concentration [12]: 320 nM; concentration [13]: 295 nM"
140,5.8,66,74,–,CC/C=C/CC[C@@H]1CCc2cc([C@H]3CC[C@](N)(CO)C3)ccc2C1,-11,27,-33,1.1,half-life [7]: 4 h
–,–,–,–,73,CCCSCC[C@@H]1CCc2cc([C@H]3CC[C@](N)(CO)C3)ccc2C1,-43,–,-42,–,Activity (Rattus norvegicus [9]): 63%; Ratio [10]: 0.17; fold change (FC) [15]: 1.1; concentration at 4 h [12]: 193 nM; concentration [13]: 72 nM
–,–,–,–,12,COCCC1CCc2cc([C@H]3CC[C@](N)(CO)C3)ccc2C1 (stereo in doubt; 21a),–,–,–,–,Activity (Rattus norvegicus [9]): 0%
–,–,15,13,–,COCCOC[C@@H]1CCc2cc([C@H]3CC[C@](N)(CO)C3)ccc2C1,–,16,–,1.3,Ct [2]: Bld
–,–,–,–,2,COCCC1CCc2cc([C@H]3CC[C@](N)(CO)C3)ccc2C1 (stereo in doubt; 21b),–,–,–,–,–
28,–,27,80,–,CCCCCOC[C@@H]1CCc2cc([C@H]3CC[C@](N)(CO)C3)ccc2C1,–,27,–,2,–
40,19,30,75,–,C=CCCCC[C@@H]1CCc2cc([C@H]3CC[C@](N)(CO)C3)ccc2C1,–,9,–,–,half-life [7]: 47 h

# From ChEMBL document CHEMBL4732158, “Bicyclic Ligand-Biased Agonists of S1P: Exploring Side Chain Modifications to Modulate the PK, PD, and Safety Profiles” (J Med Chem, 2021)
